# Experimental data reported in ChEMBL document CHEMBL1629690, “Development of hexadecyloxypropyl tenofovir (CMX157) for treatment of infection caused by wild-type and nucleoside/nucleotide-resistant HIV” (Antimicrob Agents Chemother, 2010).
# Experiments:
# PBMC [1] = experiment: Cellular uptake in PHA/IL-2-stimulated human PBMC at 10 uM assessed as TFV-diphosphate after 24 hrs by MS/MS analysis; format: ADME, cell-based
# Summary of the method: (§1)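 PHA-stimulated (4 μg/ml PHA, 48 to 72 h; 20 U/ml rhIL-2) human PBMCs at 2 × 10^6 cells/ml in RPMI 1640 with 15% FBS, given tenofovir or prodrug (final 0.01 to 10 μM) for 24 h at 37°C. Cells washed three times in cold 0.9% NaCl, counted, and 1 × 10^7 cell aliquots pelleted. TFV, TFV-MP and TFV-PP were separated by ion-pairing reverse-phase LC and detected by positive-ion electrospray MS. Output is pmol per 10^6 cells.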
# [2] = tested on: Human immunodeficiency virus 1; experiment: Antiviral activity against HIV1 NL 4-3 expressing wild type reverse transcriptase infected in human PBMC by ELISA; format: functional, organism-based; conditions: Human immunodeficiency virus 1, NL 4-3
# Summary of the method: (§2)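 Fresh donor PBMCs, HIV- and HBV-seronegative, were stimulated with 4 μg/ml PHA for 48 to 72 h and kept on 20 U/ml rhIL-2. Cells pooled from at least two donors were seeded at 5 × 10^4 per well and infected at MOI ~0.1. Nine compound concentrations were run in triplicate wells for 7 days.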
# [3] = tested on: Human immunodeficiency virus 1; experiment: Antiviral activity against HIV1 7324-1 harboring reverse transcriptase 41L/67N/69N/70R/215F/219E mutant gene infected in human PBMC by ELISA; format: functional, organism-based; conditions: Human immunodeficiency virus 1, 7324-1
# Summary of the method: (§3)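 Fresh PBMCs pooled from at least two HIV- and HBV-seronegative donors, stimulated with PHA 4 μg/ml for 48–72 h and kept in rhIL-2 20 U/ml. Seeded at 5 × 10^4 cells/well and infected with RT-mutant HIV-1 clones at MOI ~0.1. Nine compound concentrations, triplicate wells, 7-day incubation. EC50 reported as mean ± SD of one to three independent experiments.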
# HeLa = experiment: Cytotoxicity against human HeLa cells after 24 hrs by XTT assay; format: cell-based
# Summary of the method: (§4)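 Six-concentration growth-inhibition test: 10 to 0.032 μM for the prodrug and TDF, up to 100 μM for TFV, with Triton X-100 run in parallel. Cell lines were split 1:2 the day before and seeded at 5 × 10^3 to 2 × 10^4 cells/well, with adherent lines left overnight. Dendritic cells were derived with GM-CSF/IL-4 for 7 days, then LPS 10 ng/ml for 2 days. Viability was read by XTT.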
# PBMC [4] = experiment: Cellular uptake in human PBMC at 10 uM assessed as TFV-monophosphate after 24 hrs by MS/MS analysis; format: ADME, cell-based
# Summary of the method: (§5)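 Human PBMCs, unstimulated or PHA/IL-2-stimulated, at 2 × 10^6 cells/ml in RPMI 1640 with 15% FBS, exposed 24 h at 37°C to final 0.01, 0.1, 1.0 or 10 μM of the prodrug, or 1.0 or 10 μM tenofovir. After cold saline washes the cells were counted and 1 × 10^7-cell pellets made. TFV, TFV-MP and TFV-PP were measured by ion-pairing LC with positive-ion electrospray MS as pmol/10^6 cells.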
# [5] = tested on: Human immunodeficiency virus 1; experiment: Antiviral activity against HIV1 4755-5 harboring reverse transcriptase 41L/44D/67N/69D/118I/210W/215Y/184V mutant gene infected in human PBMC by ELISA; format: functional, organism-based; conditions: Human immunodeficiency virus 1, 4755-5; summary of the method: as §3
# PBMC [6] = experiment: Cellular uptake in human PBMC at 10 uM assessed as TFV-diphosphate after 24 hrs by MS/MS analysis; format: ADME, cell-based; summary of the method: as §5
# PBMC [7] = experiment: Cellular uptake in PHA/IL-2-stimulated human PBMC at 10 uM assessed as TFV-monophosphate after 24 hrs by MS/MS analysis; format: ADME, cell-based; summary of the method: as §1
# [8] = Cytotoxicity against human HuH7 cells after 24 hrs by XTT assay; format: cell-based; conditions: huh-7, 24 h; summary of the method: as §4
# PBMC [9] = experiment: Cellular uptake in human PBMC at 1 uM assessed as TFV-monophosphate level after 24 hrs by MS/MS analysis; format: ADME, cell-based; summary of the method: as §5
# PBMC [10] = experiment: Cellular uptake in PHA/IL-2-stimulated human PBMC at 1 uM assessed as TFV-diphosphate level after 24 hrs by MS/MS analysis; format: ADME, cell-based; summary of the method: as §1
# [11] = Cytotoxicity against human MDM up to 1000 nM by MTS assay; format: cell-based
# [12] = tested on: Human immunodeficiency virus 2; experiment: Antiviral activity against HIV2 isolate CDC310319 infected in human PBMC after 48 to 72 hrs by MTS assay; format: functional, organism-based; conditions: Human immunodeficiency virus 2, isolate CDC310319; summary of the method: as §2
# [13] = tested on: Human immunodeficiency virus 1; experiment: Antiviral activity against HIV1 subtype E isolate CMU06 infected in human PBMC after 48 to 72 hrs by MTS assay; format: functional, organism-based; conditions: Human immunodeficiency virus 1, isolate CMU06; summary of the method: as §2
# [14] = tested on: Human immunodeficiency virus 1; experiment: Antiviral activity against HIV1 subtype D isolate 92UG001 infected in human PBMC after 48 to 72 hrs by MTS assay; format: functional, organism-based; conditions: Human immunodeficiency virus 1, isolate 92UG001; summary of the method: as §2
# [15] = tested on: Human immunodeficiency virus 1; experiment: Antiviral activity against HIV1 subtype A isolate 92RW009 infected in human PBMC after 48 to 72 hrs by MTS assay; format: functional, organism-based; conditions: Human immunodeficiency virus 1, isolate 92RW009; summary of the method: as §2
# [16] = tested on: Human immunodeficiency virus 1; experiment: Antiviral activity against HIV1 subtype A isolate 92UG029 infected in human MDM […] by MTS assay; format: functional, organism-based; conditions: Human immunodeficiency virus 1, isolate 92UG029
# [17] = tested on: Human immunodeficiency virus 1; experiment: Antiviral activity against HIV1 subtype D isolate 92UG024 infected in human PBMC after 48 to 72 hrs by MTS assay; format: functional, organism-based; conditions: Human immunodeficiency virus 1, isolate 92UG024; summary of the method: as §2
# [18] = tested on: Human immunodeficiency virus 1; experiment: Antiviral activity against HIV1 subtype C isolate 92BR025 infected in human PBMC after 48 to 72 hrs by MTS assay; format: functional, organism-based; conditions: Human immunodeficiency virus 1, isolate 92BR025; summary of the method: as §2
# [19] = tested on: Human immunodeficiency virus 2; experiment: Antiviral activity against HIV2 isolate CBL-20 infected in human PBMC after 48 to 72 hrs by MTS assay; format: functional, organism-based; conditions: Human immunodeficiency virus 2, isolate CBL-20; summary of the method: as §2
# PBMC [20] = experiment: Cytotoxicity against human PBMC up to 1000 nM by MTS assay; format: cell-based
# [21] = tested on: Human immunodeficiency virus 1; experiment: Antiviral activity against HIV1 subtype E isolate 93TH073 infected in human PBMC after 48 to 72 hrs by MTS assay; format: functional, organism-based; conditions: Human immunodeficiency virus 1, isolate 93TH073; summary of the method: as §2
# [22] = tested on: Human immunodeficiency virus 1; experiment: Antiviral activity against HIV1 subtype A isolate 92UG037 infected in human PBMC after 48 to 72 hrs by MTS assay; format: functional, organism-based; conditions: Human immunodeficiency virus 1, isolate 92UG037; summary of the method: as §2
# [23] = tested on: Human immunodeficiency virus 2; experiment: Antiviral activity against HIV2 isolate CDC310342 infected in human PBMC after 48 to 72 hrs by MTS assay; format: functional, organism-based; conditions: Human immunodeficiency virus 2, isolate CDC310342; summary of the method: as §2
# [24] = tested on: Human immunodeficiency virus 1; experiment: Antiviral activity against HIV1 subtype D isolate 92UG046 infected in human PBMC after 48 to 72 hrs by MTS assay; format: functional, organism-based; conditions: Human immunodeficiency virus 1, isolate 92UG046; summary of the method: as §2
# [25] = tested on: Human immunodeficiency virus 1; experiment: Antiviral activity against HIV1 subtype B isolate 92TH026 infected in human PBMC after 48 to 72 hrs by MTS assay; format: functional, organism-based; conditions: Human immunodeficiency virus 1, isolate 92TH026; summary of the method: as §2
# [26] = tested on: Human immunodeficiency virus 1; experiment: Antiviral activity against HIV1 subtype G isolate RU132 infected in human PBMC after 48 to 72 hrs by MTS assay; format: functional, organism-based; conditions: Human immunodeficiency virus 1, isolate RU132; summary of the method: as §2
# [27] = tested on: Human immunodeficiency virus 1; experiment: Antiviral activity against HIV1 subtype F isolate 93BR029 infected in human PBMC after 48 to 72 hrs by MTS assay; format: functional, organism-based; conditions: Human immunodeficiency virus 1, isolate 93BR029; summary of the method: as §2
SMILES,Drug uptake (PBMC [1]),EC50 [2],EC50 [3],Activity (HeLa),Drug uptake (PBMC [4]),EC50 [5],Drug uptake (PBMC [6]),Activity [8],Drug uptake (PBMC [10]),Activity [11],EC50 [12],EC50 [13],EC50 [14],EC50 [15],EC50 [16],EC50 [17],EC50 [18],EC50 [19],Activity (PBMC [20]),EC50 [21],also measured
C[C@H](Cn1cnc2c(N)ncnc21)OCP(=O)(O)O [TENOFOVIR ANHYDROUS],0.22 pmol/10^6 cells,300 nM,6500 nM,Non-toxic,0.05 pmol/10^6 cells,5400 nM,0.15 pmol/10^6 cells,Non-toxic,0.05 pmol/10^6 cells,,,,,,,,,,,,Drug uptake (PBMC [7]; BLD = below limit of detection): BLD; Drug uptake (PBMC [9]; BLD = below limit of detection): BLD
CCCCCCCCCCCCCCCCOCCCOP(=O)(O)CO[C@H](C)Cn1cnc2c(N)ncnc21 [TENOFOVIR EXALIDEX],5.5 pmol/10^6 cells,1.5 nM,3.8 nM,Non-toxic,0.12 pmol/10^6 cells,3.1 nM,1.1 pmol/10^6 cells,Non-toxic,1.7 pmol/10^6 cells,Non-toxic,3.5 nM,2.3 nM,2.1 nM,3.3 nM,1.3 nM,2.1 nM,2.8 nM,3.5 nM,Non-toxic,2.3 nM,Drug uptake (PBMC [7]): 0.9 pmol/10^6 cells; Drug uptake (PBMC [9]): 0.05 pmol/10^6 cells; EC50 [22]: 3.3 nM; EC50 [23]: 3.5 nM; EC50 [24]: 2.1 nM; EC50 [25]: 1.5 nM; EC50 [26]: 2.2 nM; EC50 [27]: 2.7 nM
Cc1cn([C@H]2C[C@H](N=[N+]=[N-])[C@@H](CO)O2)c(=O)[nH]c1=O [ZIDOVUDINE],,0.53 nM,330 nM,,,100 nM,,,,Non-toxic,9.3 nM,5.5 nM,6.3 nM,14 nM,1.2 nM,6.3 nM,4.9 nM,9.3 nM,Non-toxic,5.5 nM,EC50 [22]: 14 nM; EC50 [23]: 9.3 nM; EC50 [24]: 6.3 nM; EC50 [25]: 2 nM; EC50 [26]: 4.7 nM; EC50 [27]: 9.6 nM
